Results taken from ChEMBL document CHEMBL1139646, “Sialyl Lewis(x) analogs based on a quinic acid scaffold as the fucose mimic” (Bioorg Med Chem Lett, 2005).
Activity calls are given as the source filed them. The rule behind the calls is not given here.

Assays:
Format in all cases: cell-based
P-selectin [1] = molecular target: T1, P-selectin (Homo sapiens, UniProt P16109); assay: Inhibition of HL-60 cell adhesion to recombinant human Selectin P; Not active up to 100 mM
T1 sequence (P16109 whole entry): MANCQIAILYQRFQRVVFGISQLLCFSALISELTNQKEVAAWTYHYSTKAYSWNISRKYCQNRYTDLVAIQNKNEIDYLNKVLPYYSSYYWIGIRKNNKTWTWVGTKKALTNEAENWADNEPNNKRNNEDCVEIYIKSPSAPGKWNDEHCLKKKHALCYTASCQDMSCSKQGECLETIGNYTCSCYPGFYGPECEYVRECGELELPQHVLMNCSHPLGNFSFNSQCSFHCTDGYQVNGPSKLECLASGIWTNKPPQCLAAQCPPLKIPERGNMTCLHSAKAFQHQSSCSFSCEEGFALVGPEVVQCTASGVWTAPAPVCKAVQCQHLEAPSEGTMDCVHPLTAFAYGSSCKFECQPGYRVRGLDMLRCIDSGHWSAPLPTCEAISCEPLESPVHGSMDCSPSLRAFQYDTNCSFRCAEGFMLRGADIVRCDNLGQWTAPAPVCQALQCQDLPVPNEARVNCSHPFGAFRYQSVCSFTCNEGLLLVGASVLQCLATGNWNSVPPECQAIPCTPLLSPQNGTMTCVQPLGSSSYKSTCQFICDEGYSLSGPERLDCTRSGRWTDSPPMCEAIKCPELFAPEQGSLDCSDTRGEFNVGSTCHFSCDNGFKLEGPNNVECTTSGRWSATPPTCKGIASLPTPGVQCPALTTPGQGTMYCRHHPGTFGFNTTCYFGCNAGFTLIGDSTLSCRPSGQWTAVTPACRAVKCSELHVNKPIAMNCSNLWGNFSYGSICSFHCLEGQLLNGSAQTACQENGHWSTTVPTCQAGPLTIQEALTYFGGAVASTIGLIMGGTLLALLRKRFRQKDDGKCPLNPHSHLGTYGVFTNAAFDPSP
How it was run: (§1)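 Recombinant human E- or P-selectin was coated in DPBS at 3 µg/mL (150 ng per well) for 3 h and blocked 1 h with DPBS/1% BSA. Inhibitor, diluted from 10 mM DPBS stock into Hanks'/20 mM Hepes pH 7.2–7.4/0.2% glucose/1% BSA, was added with 10^5 HL-60 cells for 15 min at room temperature, then washed with CaCl2-containing buffer. Bound cells were lysed and myeloperoxidase was read with o-phenylenediamine/H2O2 for 1 h at A492. Percent inhibition is relative to the no-inhibitor control.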

[2] = molecular target: T2, P-selectin (Homo sapiens) (UniProt P16109); assay: Inhibition of HL-60 cell adhesion to recombinant human Selectin P at 50 mM; Not active up to 100 mM; how it was run: as §1
T2 sequence (whole entry): T1 sequence (P16109 whole entry)

[3] = molecular target: T3, E-selectin (Homo sapiens) (UniProt P16581); assay: Inhibition of HL-60 cell adhesion to recombinant human Selectin E at 50 mM; Not active up to 100 mM; how it was run: as §1
T3 sequence (whole entry): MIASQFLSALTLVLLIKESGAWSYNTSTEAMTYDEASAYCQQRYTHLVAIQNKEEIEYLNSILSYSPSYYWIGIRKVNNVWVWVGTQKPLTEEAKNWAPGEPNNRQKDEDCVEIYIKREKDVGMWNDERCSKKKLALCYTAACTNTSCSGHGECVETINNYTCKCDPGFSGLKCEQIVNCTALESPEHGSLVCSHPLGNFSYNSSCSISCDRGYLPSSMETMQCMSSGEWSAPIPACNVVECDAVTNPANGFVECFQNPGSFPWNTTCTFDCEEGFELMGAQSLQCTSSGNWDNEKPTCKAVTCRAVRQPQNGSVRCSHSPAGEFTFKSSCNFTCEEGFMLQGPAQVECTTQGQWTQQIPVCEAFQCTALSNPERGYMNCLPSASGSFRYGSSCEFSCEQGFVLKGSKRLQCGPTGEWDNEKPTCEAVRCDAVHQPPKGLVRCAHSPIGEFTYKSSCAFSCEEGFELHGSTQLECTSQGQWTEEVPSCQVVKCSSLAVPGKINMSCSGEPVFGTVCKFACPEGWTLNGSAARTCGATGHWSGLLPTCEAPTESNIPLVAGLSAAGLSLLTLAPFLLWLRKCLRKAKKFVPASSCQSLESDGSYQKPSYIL

E-selectin = molecular target: T4, E-selectin (Homo sapiens, UniProt P16581); assay: Inhibition of HL-60 cell adhesion to recombinant human Selectin E; how it was run: as §1
T4 sequence (P16581 whole entry): T3 sequence (whole entry)

P-selectin [4] = molecular target: T1, P-selectin; assay: Inhibition of HL-60 cell adhesion to recombinant human Selectin P; how it was run: as §1
[5] = molecular target: T2, P-selectin (Homo sapiens); assay: Inhibition of HL-60 cell adhesion to recombinant human Selectin P at 50 mM
[6] = molecular target: T3, E-selectin (Homo sapiens); assay: Inhibition of HL-60 cell adhesion to recombinant human Selectin E at 50 mM; how it was run: as §1

| SMILES | IC50 (P-selectin [1]) | inhibition [2] | inhibition [3] | IC50 (E-selectin; hl-60) | IC50 (P-selectin [4]) [mM] | inhibition [5] [%] | IC50 (E-selectin; read-out: IC50) [mM] | inhibition [6] [%] |
| --- | --- | --- | --- | --- | --- | --- | --- | --- |
| O=C(O)[C@]1(O)C[C@@H](O)[C@@H](O)[C@H](O)C1 [QUINIC ACID] | Not Active | inactive | inactive | Not Active | – | – | – | – |
| CCC(C)[C@H](NC(=O)[C@]1(O)C[C@@H](O)[C@@H](O)[C@H](O)C1)C(=O)O (some centres not stated) | – | – | – | – | 19 | 92 | > 50 | 44 |
| O=C(O)CNC(=O)[C@]1(O)C[C@@H](O)[C@@H](O)[C@H](O)C1 | – | – | – | – | > 50 | 38 | > 50 | 38 |
| O=C(O)CC[C@H](NC(=O)[C@]1(O)C[C@@H](O)[C@@H](O)[C@H](O)C1)C(=O)O | – | – | – | – | 21 | 86 | > 50 | 43 |
| C[C@H](NC(=O)[C@]1(O)C[C@@H](O)[C@@H](O)[C@H](O)C1)C(=O)O | – | – | – | – | > 50 | 8 | > 50 | 30 |
| O=C(O)CCCCCNC(=O)[C@]1(O)C[C@@H](O)[C@@H](O)[C@H](O)C1 | – | – | – | – | > 50 | 14 | > 50 | 31 |
| O=C(O)CCCNC(=O)[C@]1(O)C[C@@H](O)[C@@H](O)[C@H](O)C1 | – | – | – | – | 40 | 83 | > 50 | 40 |
| O=C(O)[C@H](CO)NC(=O)[C@]1(O)C[C@@H](O)[C@@H](O)[C@H](O)C1 | – | – | – | – | 19.5 | 88 | > 50 | 46 |
